Assay [1] addresses T1, Histone deacetylase 1 (Homo sapiens, UniProt Q13547). Nature of the assay: Inhibition of full length recombinant human C-terminal FLAG/His-tagged HDAC1 expressed in baculovirus expression system using Boc-Lys(acetyl)-AMC as substrate preincubated for 1 hr followed by substrate addition measured after 2 hrs by fluorescence assay. Summed up:
(§1)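 Recombinant HDAC incubated with serial compound dilutions at 30 °C for 1 h. Reaction run 2 h at 30 °C, stopped with developer containing trypsin and TSA. Fluorescence read after 30 min at 360/460 nm. Inhibition relative to control wells; IC50 from variable-slope fit.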

Assay [2] deals with Histone deacetylase 3/Nuclear receptor corepressor 2 (HDAC3/NCoR2) (Homo sapiens, UniProt O15379). Nature of the assay: Inhibition of full length recombinant human C-terminal His-tagged HDAC3/N-terminal GST-tagged NCOR2 co-expressed in baculovirus expression system using Boc-Lys(acetyl)-AMC as substrate preincubated for 1 hr followed by substrate addition measured after 2 hrs by fluorescence assay. A digest of the protocol:
as §1

Assay [3] concerns the target T2, Protein deacetylase HDAC6 (Homo sapiens, UniProt Q9UBN7).
T2 sequence (Q9UBN7 whole entry): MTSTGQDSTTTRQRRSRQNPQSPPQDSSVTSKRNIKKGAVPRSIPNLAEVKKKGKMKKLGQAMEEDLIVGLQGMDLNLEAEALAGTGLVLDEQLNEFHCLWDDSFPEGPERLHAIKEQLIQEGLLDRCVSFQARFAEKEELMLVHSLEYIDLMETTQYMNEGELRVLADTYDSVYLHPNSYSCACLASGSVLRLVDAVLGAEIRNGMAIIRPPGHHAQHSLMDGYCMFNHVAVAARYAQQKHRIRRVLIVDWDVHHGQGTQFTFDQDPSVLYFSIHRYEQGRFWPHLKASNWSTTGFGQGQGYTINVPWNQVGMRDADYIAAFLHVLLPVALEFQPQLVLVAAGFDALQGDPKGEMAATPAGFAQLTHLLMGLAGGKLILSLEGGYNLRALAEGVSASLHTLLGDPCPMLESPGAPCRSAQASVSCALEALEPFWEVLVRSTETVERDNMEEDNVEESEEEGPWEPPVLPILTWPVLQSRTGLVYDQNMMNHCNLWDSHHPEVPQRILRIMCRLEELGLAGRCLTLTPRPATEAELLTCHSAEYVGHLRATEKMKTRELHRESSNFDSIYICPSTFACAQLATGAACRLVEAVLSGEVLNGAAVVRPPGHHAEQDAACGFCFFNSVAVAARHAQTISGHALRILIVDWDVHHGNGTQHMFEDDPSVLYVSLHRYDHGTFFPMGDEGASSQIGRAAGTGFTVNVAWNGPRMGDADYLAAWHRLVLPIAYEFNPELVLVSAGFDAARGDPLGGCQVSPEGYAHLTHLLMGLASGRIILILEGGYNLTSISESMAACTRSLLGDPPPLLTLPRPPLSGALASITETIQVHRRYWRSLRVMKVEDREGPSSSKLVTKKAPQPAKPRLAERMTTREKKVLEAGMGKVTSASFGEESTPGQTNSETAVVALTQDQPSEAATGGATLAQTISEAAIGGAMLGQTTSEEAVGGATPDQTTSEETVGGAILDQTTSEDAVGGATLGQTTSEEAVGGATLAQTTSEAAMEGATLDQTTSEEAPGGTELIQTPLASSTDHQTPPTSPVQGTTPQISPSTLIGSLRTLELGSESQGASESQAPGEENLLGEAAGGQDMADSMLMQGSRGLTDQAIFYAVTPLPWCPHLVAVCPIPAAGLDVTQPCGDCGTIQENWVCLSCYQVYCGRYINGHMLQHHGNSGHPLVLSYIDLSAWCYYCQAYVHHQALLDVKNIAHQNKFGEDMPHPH
Nature of the assay: Inhibition of HDAC6 (unknown origin) using Boc-Lys(acetyl)-AMC as substrate preincubated for 1 hr followed by substrate addition measured after 2 hrs by fluorescence assay. A digest of the protocol: as §1

The target of a further assay is Histone deacetylase 5 (Homo sapiens, UniProt Q9UQL6). Nature of the assay: Inhibition of recombinant human HDAC5 expressed in baculovirus expression system using Boc-Lys(trifluoroacetyl)-AMC as substrate preincubated for 1 hr followed by substrate addition measured after 2 hrs by fluorescence assay. Summed up:
as §1

In assay [4] the target is Matrix metalloproteinase 2/9 (Homo sapiens) (UniProt P08253+P14780). Nature of the assay: Inhibition of human MMP2/C-terminal hemopexin domain truncated MMP9 up to 50 uM preincubated for 10 to 15 mins followed by substrate addition measured after 2 hrs by fluorescence assay. The format is protein assay. A digest of the protocol: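 Gelatinase kit assay: compound (100 μM stock), MMP inhibitor (40 μM stock) or activation buffer combined with MMP-2/MMP-9 in activation buffer. After 10–15 min, substrate added and incubated at 37 °C for 2 h. Fluorescence read at 320/405 nm.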

In assay [5] the test system is PC-3. Nature of the assay: Antiproliferative activity against human PC3 cells assessed as cell viability at 10 uM after 48 hrs by CellTiter-Blue assay relative to control. Type of assay: functional. The conditions noted are these: PC-3, 48 h, read-out: Activity. Summed up:
(§2)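 MV4-11 and PC-3 cells treated with 10 or 2 μM (or 0 μM) and sampled at 24 and 48 h. Viable cells measured by CellTiter-Blue resorufin fluorescence, read as in the EC50 assay, which is proportional to viable cell number. Representative of n = 2 experiments.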
Background: Resazurin is reduced to fluorescent resorufin, in cell work by metabolically active cells.

For assay [6], the system named is PC-3. Nature of the assay: Antiproliferative activity against human PC3 cells assessed as cell viability at 2 uM after 48 hrs by CellTiter-Blue assay relative to control. Type of assay: functional, cell-based. Summed up: as §2
Assay [7] concerns PC-3. Nature of the assay: Downregulation of HDAC6 protein expression in human PC3 cells at 1 to 2 uM after 24 hrs by Western blot method. Type of assay: functional, cell-based. A digest of the protocol:
(§3)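 MV4-11 (1,500,000/well) or PC-3 (300,000/well) grown 12 h, then treated 24 h at 1 and 2 μM, with 5 μM SAHA as reference. RIPA lysis, sonication and centrifugation, BCA normalization. NuPAGE 4–12% Bis-Tris gel in MES, transfer, primary antibodies 1/1000 overnight at 4 °C. Actin as loading control.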
(Immunoblotting shows a protein as a band on a membrane.)

For assay [8], the target named is T3, Protein deacetylase HDAC6 (Homo sapiens) (UniProt Q9UBN7).
T3 sequence (whole entry): T2 sequence (Q9UBN7 whole entry)
Nature of the assay: Inhibition of HDAC6 in human PC3 cells assessed as increase in acetylated tubulin level at 1 to 2 uM after 24 hrs by Western blot method. The format is cell-based. A digest of the protocol: as §3

For assay [9], the system named is PC-3. Nature of the assay: Downregulation of HDAC1 protein expression in human PC3 cells at 1 to 2 uM after 24 hrs by Western blot method. The format is functional, cell-based. A digest of the protocol: as §3
The test system of a further assay is MV4-11. Nature of the assay: Cell cycle arrest in human MV4-11 cells assessed as accumulation at G1/S phase at 0.5 uM after 24 hrs by propidium iodide staining based flow cytometry. The format is functional. For orientation: Flow cytometry measures light scatter and fluorescence of single cells or particles in a stream.
For assay [10], the system named is PC-3. Nature of the assay: Cell cycle arrest in human PC3 cells assessed as accumulation at G2/M phase up to 2 uM after 24 hrs by propidium iodide staining based flow cytometry. Type of assay: functional.
The target of assay [11] is Histone deacetylase 3 (Homo sapiens) (UniProt O15379). As to conditions: 0.25 to 2 uM.
Assay [12] concerns the target T1, Histone deacetylase 1. The conditions noted are these: 0.25 to 2 uM.
For a further assay, the target named is Histone deacetylase 2 (Homo sapiens, UniProt Q92769). The conditions noted are these: 0.25 to 2 uM.
The target in assay [13] is Histone deacetylase 3 (Homo sapiens) (UniProt O15379). As to conditions: 0.25 to 2 uM. The source holds these as a separate data set.

SMILES strings stand for the structures. pIC50: −log10 of the molar value. Active and inactive are the calls of the source. The rule behind the calls is not given here.

Histone deacetylase 3 (Homo sapiens), sequence (O15379 whole entry): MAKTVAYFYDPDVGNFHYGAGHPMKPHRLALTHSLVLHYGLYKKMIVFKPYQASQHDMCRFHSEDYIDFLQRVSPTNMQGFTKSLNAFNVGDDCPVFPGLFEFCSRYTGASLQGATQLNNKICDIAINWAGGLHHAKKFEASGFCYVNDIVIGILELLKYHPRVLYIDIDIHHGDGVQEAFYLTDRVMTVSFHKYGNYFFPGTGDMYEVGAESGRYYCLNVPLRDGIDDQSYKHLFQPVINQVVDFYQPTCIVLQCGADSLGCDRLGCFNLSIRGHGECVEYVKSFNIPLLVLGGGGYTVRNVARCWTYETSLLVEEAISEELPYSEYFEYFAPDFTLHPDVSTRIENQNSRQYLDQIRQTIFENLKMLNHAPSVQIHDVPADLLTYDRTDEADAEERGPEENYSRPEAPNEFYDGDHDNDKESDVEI
T1 sequence (Q13547 whole entry): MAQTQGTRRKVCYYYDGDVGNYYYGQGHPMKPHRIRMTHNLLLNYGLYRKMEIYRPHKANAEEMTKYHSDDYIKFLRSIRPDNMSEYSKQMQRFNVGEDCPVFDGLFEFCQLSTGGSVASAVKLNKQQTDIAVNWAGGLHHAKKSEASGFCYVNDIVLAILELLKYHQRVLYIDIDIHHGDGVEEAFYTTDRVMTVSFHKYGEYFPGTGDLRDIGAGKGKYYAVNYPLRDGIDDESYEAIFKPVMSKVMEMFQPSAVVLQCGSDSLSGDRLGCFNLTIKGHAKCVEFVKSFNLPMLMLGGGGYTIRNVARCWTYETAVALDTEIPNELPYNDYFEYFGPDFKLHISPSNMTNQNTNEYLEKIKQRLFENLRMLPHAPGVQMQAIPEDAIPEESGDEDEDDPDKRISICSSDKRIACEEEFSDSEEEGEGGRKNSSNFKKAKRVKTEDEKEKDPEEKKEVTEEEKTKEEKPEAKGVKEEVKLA
Histone deacetylase 5, sequence (Q9UQL6 whole entry): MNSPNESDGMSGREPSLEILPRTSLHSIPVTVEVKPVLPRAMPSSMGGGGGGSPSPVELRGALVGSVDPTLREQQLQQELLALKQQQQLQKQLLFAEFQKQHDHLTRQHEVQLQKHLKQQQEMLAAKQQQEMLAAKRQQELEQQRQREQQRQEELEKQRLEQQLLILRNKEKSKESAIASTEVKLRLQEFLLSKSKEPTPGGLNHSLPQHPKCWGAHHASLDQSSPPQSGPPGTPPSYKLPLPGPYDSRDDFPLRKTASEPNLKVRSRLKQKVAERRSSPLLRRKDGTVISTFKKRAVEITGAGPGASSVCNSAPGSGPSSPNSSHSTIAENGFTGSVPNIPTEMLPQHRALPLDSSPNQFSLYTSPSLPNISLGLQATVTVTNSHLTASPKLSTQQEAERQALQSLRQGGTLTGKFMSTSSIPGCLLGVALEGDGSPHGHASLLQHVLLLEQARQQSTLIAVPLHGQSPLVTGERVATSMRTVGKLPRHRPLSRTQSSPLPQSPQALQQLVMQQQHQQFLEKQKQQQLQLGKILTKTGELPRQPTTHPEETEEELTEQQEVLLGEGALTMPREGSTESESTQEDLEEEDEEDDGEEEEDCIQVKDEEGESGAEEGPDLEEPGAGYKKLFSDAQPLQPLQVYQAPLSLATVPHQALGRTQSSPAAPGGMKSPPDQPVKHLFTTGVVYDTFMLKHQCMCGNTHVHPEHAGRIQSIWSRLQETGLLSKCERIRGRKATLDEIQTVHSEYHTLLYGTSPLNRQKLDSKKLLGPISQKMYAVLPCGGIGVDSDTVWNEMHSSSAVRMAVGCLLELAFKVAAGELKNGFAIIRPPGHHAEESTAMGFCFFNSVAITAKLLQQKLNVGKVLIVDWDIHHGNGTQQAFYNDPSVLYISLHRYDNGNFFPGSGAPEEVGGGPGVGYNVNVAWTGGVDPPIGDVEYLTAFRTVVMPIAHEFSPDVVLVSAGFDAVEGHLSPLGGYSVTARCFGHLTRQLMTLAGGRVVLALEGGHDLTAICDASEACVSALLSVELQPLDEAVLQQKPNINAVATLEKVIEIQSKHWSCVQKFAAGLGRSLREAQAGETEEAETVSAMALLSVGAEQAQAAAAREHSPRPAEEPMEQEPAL
Histone deacetylase 3/Nuclear receptor corepressor 2 (HDAC3/NCoR2), sequence (O15379 whole entry): as the sequence (O15379 whole entry) above
Histone deacetylase 3/Nuclear receptor corepressor 2 (HDAC3/NCoR2), sequence (Q9Y618 whole entry, further chain): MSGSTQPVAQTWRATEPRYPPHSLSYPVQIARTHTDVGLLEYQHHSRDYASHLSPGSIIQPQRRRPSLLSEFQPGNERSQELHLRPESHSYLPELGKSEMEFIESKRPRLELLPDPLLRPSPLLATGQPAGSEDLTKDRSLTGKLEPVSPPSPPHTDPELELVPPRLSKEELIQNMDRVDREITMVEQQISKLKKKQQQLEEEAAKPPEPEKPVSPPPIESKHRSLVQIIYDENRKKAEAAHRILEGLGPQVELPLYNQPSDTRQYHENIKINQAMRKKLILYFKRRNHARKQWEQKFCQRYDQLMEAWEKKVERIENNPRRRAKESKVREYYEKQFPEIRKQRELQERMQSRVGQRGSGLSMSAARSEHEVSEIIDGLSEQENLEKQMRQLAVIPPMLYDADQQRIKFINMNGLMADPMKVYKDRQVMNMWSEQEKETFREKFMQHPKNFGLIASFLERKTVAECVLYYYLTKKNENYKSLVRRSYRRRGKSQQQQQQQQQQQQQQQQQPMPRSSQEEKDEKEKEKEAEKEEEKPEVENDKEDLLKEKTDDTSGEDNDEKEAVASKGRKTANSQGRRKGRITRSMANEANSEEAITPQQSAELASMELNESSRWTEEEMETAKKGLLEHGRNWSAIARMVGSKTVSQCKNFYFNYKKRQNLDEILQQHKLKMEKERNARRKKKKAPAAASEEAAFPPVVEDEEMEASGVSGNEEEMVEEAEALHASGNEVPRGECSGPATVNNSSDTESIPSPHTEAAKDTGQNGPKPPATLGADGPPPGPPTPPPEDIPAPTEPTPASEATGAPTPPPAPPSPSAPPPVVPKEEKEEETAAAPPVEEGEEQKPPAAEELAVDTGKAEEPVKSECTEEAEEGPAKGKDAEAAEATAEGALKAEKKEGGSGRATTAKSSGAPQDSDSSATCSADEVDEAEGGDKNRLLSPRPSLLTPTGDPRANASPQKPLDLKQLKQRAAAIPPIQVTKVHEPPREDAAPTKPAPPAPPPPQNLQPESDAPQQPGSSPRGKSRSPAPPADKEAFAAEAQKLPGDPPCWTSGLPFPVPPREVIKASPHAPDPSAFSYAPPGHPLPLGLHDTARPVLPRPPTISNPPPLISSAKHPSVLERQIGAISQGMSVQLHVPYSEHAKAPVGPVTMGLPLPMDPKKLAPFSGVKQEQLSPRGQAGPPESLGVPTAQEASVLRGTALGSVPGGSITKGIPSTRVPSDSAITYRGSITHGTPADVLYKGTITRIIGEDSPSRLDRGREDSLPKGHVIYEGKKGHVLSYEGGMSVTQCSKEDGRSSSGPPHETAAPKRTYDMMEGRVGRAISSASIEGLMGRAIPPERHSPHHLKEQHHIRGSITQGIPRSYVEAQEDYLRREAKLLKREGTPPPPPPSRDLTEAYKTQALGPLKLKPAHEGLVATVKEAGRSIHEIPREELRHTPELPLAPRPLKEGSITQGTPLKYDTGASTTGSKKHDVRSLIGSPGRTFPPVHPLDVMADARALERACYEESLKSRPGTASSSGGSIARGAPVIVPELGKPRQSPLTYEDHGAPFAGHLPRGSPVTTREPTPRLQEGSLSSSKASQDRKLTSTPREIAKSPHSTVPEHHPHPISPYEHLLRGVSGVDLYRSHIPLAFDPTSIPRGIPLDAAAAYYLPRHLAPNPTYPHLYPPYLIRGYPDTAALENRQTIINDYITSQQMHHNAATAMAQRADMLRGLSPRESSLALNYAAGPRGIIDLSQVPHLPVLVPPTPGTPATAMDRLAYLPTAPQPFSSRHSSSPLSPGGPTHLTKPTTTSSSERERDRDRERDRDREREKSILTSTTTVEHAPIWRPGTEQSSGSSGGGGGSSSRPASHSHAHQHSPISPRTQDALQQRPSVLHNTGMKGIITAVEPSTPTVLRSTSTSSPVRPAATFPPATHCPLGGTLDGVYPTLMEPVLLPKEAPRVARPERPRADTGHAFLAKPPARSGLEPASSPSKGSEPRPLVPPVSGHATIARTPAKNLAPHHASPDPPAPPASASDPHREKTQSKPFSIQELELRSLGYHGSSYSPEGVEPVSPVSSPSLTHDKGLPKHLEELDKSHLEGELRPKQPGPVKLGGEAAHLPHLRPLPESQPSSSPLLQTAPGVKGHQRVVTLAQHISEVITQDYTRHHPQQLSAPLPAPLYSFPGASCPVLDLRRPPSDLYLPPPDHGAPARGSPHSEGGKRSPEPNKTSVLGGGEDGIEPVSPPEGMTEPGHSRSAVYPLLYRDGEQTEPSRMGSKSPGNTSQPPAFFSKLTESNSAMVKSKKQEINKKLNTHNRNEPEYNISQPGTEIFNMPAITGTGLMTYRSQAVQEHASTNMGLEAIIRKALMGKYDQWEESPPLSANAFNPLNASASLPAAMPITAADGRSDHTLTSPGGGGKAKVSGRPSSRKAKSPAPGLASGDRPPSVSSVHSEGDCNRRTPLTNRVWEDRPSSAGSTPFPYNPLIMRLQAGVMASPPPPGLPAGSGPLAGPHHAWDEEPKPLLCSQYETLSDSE
Histone deacetylase 2, sequence (Q92769 whole entry): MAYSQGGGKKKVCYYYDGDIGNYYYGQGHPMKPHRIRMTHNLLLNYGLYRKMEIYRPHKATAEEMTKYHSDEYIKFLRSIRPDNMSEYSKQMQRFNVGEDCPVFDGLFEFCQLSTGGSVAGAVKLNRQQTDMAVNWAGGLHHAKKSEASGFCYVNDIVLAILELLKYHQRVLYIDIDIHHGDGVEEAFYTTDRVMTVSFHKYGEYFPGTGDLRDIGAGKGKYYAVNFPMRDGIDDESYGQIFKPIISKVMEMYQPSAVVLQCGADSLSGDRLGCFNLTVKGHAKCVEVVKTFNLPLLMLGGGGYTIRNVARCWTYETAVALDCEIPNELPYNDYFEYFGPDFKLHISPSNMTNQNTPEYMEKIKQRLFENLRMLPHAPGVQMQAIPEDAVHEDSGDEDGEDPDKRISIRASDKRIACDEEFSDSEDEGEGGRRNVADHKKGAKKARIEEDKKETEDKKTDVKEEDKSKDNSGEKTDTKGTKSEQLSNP

For orientation: pIC50 means −log10 of the IC50, conventionally taken in molar units. For `CCCNNC(=O)c1ccc(NC(=O)[C@H](Cc2c[nH]c3ccccc23)NC(=O)c2ccc(OC)cc2)cc1`, the pIC50 was 8.02 on Histone deacetylase 1 [1], 8.85 in assay [2], 4.00 to 4.30 in assay [3] and less than 4.30 on Histone deacetylase 5. For the same compound, the inhibition result in [4] and in assay [8] was “inactive” in each case. Moreover, the viability at 10 µM with PC-3 [5] stood at 20%. Besides, the result in the assay with PC-3 [6], in the assay with PC-3 [7] and in the assay on PC-3 [9] was inactive. For the same compound, the result with MV4-11 and in the assay on PC-3 [10] was Active. Moreover, the inhibition result (in assay [11]; on Histone deacetylase 1 [12]; at Histone deacetylase 2; in [13]) was “Active” each time.

The values are drawn from ChEMBL document CHEMBL4020839, “Class I HDAC Inhibitors Display Different Antitumor Mechanism in Leukemia and Prostatic Cancer Cells Depending on Their p53 Status” (J Med Chem, 2018).
